Consider 1 compound from ChEMBL document CHEMBL3297708, “Lead optimization of a novel series of imidazo[1,2-a]pyridine amides leading to a clinical candidate (Q203) as a multi- and extensively-drug-resistant anti-tuberculosis agent” (J Med Chem, 2014).

pIC50: −log10 of the molar value. Values after ≈ are worked out from the molar mass of the structure shown.

The subject of data set [1] is Mycobacterium tuberculosis. Briefly: Antimycobacterial activity against Mycobacterium tuberculosis H37Rv in liquid broth culture medium. It is filed as functional. An outline of the steps:
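M. tuberculosis H37Rv replicating in liquid broth culture medium; MIC80 determined, i.e. concentration inhibiting 80% of growth.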

Data set [2] deals with Mycobacterium tuberculosis. The data set is described as follows: Antimycobacterial activity against Mycobacterium tuberculosis H37Rv in macrophages. It is filed as functional. In short, it runs like this:
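M. tuberculosis H37Rv replicating inside macrophages; intracellular MIC80 determined, i.e. concentration inhibiting 80% of growth.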

Data set [3] in a line: Half life in human liver microsomes. It is filed as ADME. In short, it runs like this:
(§1)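 Metabolic stability measured by incubation in human or mouse liver microsomal preparations; half-life reported.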

A short description of data set [4]: Half life in mouse liver microsomes. The format is ADME. An outline of the steps: as §1
The target of a further data set is Cytochrome P450 3A4 (Homo sapiens, UniProt P08684). The data set is described as follows: Inhibition of recombinant CYP3A4 (unknown origin) by LC/MS/MS analysis. It is filed as ADME. An outline of the steps: (§2)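 Recombinant CYP enzymes (5 pmol/mL) with substrate, in 100 mM potassium phosphate pH 7.4, 3.3 mM MgCl2, with or without 1 mM NADPH; incubated 10 min (CYP1A2, CYP2C9), 20 min (CYP2C19, CYP2D6), or 3 min (CYP3A4); stopped with cold stop solution containing tolbutamide internal standard; metabolite measured by LC-MS/MS.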

In a further data set the target is Cytochrome P450 2D6 (Homo sapiens, UniProt P10635). The data set is described as follows: Inhibition of recombinant CYP2D6 (unknown origin) by LC/MS/MS analysis. It is filed as ADME. An outline of the steps:
as §2

Another data set has as its target T1, Cytochrome P450 1A2 (Homo sapiens, UniProt P05177).
T1 sequence (P05177 whole entry): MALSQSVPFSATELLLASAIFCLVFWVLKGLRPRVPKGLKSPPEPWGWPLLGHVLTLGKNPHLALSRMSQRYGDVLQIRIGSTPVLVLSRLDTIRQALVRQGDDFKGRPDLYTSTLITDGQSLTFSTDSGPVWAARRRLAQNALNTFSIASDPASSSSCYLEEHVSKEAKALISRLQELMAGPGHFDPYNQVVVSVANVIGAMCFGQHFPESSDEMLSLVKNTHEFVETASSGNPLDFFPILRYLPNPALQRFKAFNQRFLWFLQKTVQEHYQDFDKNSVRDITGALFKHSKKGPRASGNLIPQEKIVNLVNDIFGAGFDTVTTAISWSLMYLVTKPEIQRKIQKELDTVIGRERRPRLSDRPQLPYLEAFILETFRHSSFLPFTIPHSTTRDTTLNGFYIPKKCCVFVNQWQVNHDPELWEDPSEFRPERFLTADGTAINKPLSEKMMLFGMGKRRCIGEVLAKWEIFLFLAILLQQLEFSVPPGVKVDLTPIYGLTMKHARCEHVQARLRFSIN
Briefly: Inhibition of recombinant CYP1A2 (unknown origin) by LC/MS/MS analysis. It is filed as ADME. An outline of the steps:
as §2

For another data set, the target named is Cytochrome P450 2C9 (Homo sapiens, UniProt P11712). The data set is described as follows: Inhibition of recombinant CYP2C9 (unknown origin) by LC/MS/MS analysis. The format is ADME. In short, it runs like this: as §2
Another data set deals with Cytochrome P450 2C19 (Homo sapiens, UniProt P33261). The data set is described as follows: Inhibition of recombinant CYP2C19 (unknown origin) by LC/MS/MS analysis. It is filed as ADME. In short, it runs like this: as §2
A short description of data set [5]: Elimination half life in mouse at 2 mg/kg, iv. It is filed as ADME, organism-based. Also noted: dose 2 mg/kg, route intravenous. Conditions: in vivo, read-out: beta t1/2 (converted). In short, it runs like this: (§3)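 Mice dosed at 2 mg/kg i.v. and 10 mg/kg p.o.; plasma sampled and PK parameters (half-life, clearance, volume of distribution, Cmax, Tmax, AUC, oral bioavailability) derived from the plasma concentration–time profiles.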

Data set [6] in a line: Clearence in mouse at 2 mg/kg, iv. The format is ADME, organism-based. As to conditions: in vivo. Also noted: dose 2 mg/kg, route intravenous. An outline of the steps: as §3
Data set [7] in a line: Volume of distribution at steady state in mouse at 2 mg/kg, iv. As to conditions: in vivo, read-out: Vdss. It is filed as ADME, organism-based. Also noted: dose 2 mg/kg, route intravenous. In short, it runs like this: as §3
A short description of data set [8]: Cmax in mouse at 10 mg/kg, po. The format is ADME, organism-based. Also noted: dose 10 mg/kg, route oral. Conditions: in vivo. An outline of the steps: as §3
The nature of data set [9]: Tmax in mouse at 10 mg/kg, po. The format is ADME, organism-based. Conditions: in vivo. Also noted: dose 10 mg/kg, route oral. An outline of the steps: as §3
Data set [10] in a line: AUC (0 to infinity) in mouse at 10 mg/kg, po. It is filed as ADME, organism-based. Also noted: time infinity, dose 10 mg/kg, route oral. As to conditions: plasma. In short, it runs like this: as §3
Data set [11] can be described thus: Oral bioavailability in mouse at 10 mg/kg. Conditions: in vivo. The format is ADME, organism-based. In short, it runs like this:
as §3

Data set [12] relates to Mycobacterium tuberculosis. The data set is described as follows: Antimycobacterial activity against Mycobacterium tuberculosis H37Rv infected in BALB/c mouse assessed as lung bacterial load at 2 mg/kg administered 3 weeks after infection via oral gavage for 28 days, five times per week measured per lung (reference value: 7.24 +/- 0.17 log10 CFU). The format is functional. In short, it runs like this: (§4)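 BALB/c mice infected intranasally with 2 x10^2 to 2 x 10^3 CFU M. tuberculosis H37Rv; oral gavage treatment started 3 weeks post-infection, given five times per week for 28 days; lung bacterial burden enumerated as log10 CFU per lung; values reported ± spread; untreated infected mice as baseline.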

For data set [13], the system named is Mycobacterium tuberculosis. Briefly: Antimycobacterial activity against Mycobacterium tuberculosis H37Rv infected in BALB/c mouse assessed as lung bacterial load at 10 mg/kg administered 3 weeks after infection via oral gavage for 28 days, five times per week measured per lung (reference value: 7.24 +/- 0.17 log10 CFU). It is filed as functional. An outline of the steps: as §4

In data set [14] the test system is Mycobacterium tuberculosis. Briefly: Antimycobacterial activity against Mycobacterium tuberculosis H37Rv infected in BALB/c mouse assessed as lung bacterial load at 50 mg/kg administered 3 weeks after infection via oral gavage for 28 days, five times per week measured per lung (reference value: 7.24 +/- 0.17 log10 CFU). The format is functional. An outline of the steps:
as §4

Data set [15] in a line: Solubility of the compound in phosphate buffer at pH 7.4. The format is physicochemical.
Data set [16] is described as follows: Solubility of the compound in aqueous solution at pH 2.1. It is filed as physicochemical.
Data set [17] in a line: Half life in mouse at 10 mg/kg, po. Also noted: dose 10 mg/kg, route oral. Conditions: in vivo. It is filed as ADME, organism-based. An outline of the steps:
as §3

Data set [18] deals with Mycobacterium tuberculosis. The data set is described as follows: Antimycobacterial activity against Mycobacterium tuberculosis H37Rv infected in BALB/c mouse assessed as lung bacterial load administered 3 weeks after infection via oral gavage for 28 days, five times per week measured per lung. It is filed as functional, organism-based. An outline of the steps:
as §4

Cytochrome P450 3A4, sequence (P08684 whole entry): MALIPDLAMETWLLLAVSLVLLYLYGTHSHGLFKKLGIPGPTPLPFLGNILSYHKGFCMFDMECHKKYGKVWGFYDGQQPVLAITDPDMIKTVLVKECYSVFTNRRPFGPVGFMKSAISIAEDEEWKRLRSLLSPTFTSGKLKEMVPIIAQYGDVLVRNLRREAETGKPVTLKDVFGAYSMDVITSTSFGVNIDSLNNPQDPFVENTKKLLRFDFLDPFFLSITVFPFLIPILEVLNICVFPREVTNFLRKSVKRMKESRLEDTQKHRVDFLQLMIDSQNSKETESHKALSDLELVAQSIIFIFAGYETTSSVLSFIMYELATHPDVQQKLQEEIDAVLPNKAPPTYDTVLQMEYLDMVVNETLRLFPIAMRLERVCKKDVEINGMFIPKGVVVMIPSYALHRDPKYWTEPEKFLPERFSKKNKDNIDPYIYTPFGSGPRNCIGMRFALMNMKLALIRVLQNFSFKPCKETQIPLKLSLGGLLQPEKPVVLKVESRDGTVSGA
Cytochrome P450 2D6, sequence (P10635 whole entry): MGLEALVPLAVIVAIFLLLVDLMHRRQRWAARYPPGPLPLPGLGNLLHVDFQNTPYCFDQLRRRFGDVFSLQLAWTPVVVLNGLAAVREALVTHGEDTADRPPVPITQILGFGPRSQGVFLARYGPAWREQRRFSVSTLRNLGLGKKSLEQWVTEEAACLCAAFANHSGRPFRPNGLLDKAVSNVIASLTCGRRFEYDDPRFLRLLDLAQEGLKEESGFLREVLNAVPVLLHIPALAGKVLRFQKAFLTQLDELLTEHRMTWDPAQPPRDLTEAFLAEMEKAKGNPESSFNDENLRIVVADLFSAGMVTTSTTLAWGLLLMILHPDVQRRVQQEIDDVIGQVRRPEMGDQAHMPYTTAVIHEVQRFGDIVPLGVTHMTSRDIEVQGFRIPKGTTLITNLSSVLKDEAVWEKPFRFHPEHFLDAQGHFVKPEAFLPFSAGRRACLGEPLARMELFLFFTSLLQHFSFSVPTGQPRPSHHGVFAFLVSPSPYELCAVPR
Cytochrome P450 2C19, sequence (P33261 whole entry): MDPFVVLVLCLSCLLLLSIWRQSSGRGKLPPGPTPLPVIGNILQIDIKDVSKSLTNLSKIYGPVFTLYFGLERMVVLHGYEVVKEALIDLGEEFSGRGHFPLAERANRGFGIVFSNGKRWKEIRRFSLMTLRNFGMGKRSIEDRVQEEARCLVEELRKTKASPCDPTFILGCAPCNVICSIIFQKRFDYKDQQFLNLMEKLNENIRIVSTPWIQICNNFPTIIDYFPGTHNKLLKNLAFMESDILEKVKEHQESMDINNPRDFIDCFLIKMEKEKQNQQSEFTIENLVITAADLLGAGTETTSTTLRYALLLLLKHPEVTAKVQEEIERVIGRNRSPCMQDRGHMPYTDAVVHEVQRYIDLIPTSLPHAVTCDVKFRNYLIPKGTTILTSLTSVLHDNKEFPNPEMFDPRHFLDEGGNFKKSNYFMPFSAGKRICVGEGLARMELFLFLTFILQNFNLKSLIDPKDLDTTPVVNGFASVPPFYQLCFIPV
Cytochrome P450 2C9, sequence (P11712 whole entry): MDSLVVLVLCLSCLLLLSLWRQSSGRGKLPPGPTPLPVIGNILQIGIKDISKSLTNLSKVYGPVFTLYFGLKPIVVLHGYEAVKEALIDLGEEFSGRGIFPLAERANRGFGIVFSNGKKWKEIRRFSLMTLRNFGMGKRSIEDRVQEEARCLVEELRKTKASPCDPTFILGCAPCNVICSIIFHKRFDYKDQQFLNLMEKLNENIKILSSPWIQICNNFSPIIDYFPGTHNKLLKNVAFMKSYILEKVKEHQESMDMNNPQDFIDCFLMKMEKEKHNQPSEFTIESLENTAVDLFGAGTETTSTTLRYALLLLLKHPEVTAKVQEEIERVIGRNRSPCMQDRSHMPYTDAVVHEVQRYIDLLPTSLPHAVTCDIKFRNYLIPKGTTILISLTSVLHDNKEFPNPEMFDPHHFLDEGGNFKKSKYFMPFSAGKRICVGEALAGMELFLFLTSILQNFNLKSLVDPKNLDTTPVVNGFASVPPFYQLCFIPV

Consider `CCc1nc2cc(Cl)ccn2c1C(=O)NCc1ccc(N2CCC(c3ccc(OC(F)(F)F)cc3)CC2)cc1`, for which the results for the MIC80 in data set [1] and in data set [2] were 4 nM (≈ 2.23 ng/mL) and 3.7 nM (≈ 2.06 ng/mL), respectively. Moreover, the half-life is > 120 min in data set [3], > 120 min in [4], 2.6 days in data set [5] and 1280 min in data set [17]. For the same compound, the pIC50 is < 4.00 on Cytochrome P450 3A4; < 4.00 on Cytochrome P450 2D6; < 4.00 at Cytochrome P450 1A2; 6.85 at Cytochrome P450 2C9; 6.54 at Cytochrome P450 2C19. In [6], the clearance is 3.15 mL/min/kg. The Vd in data set [7] came to 14.3 L/kg. The same compound yielded a Cmax in data set [8] of 1990 ng/mL. Also, the Tmax in [9] came to 2 h. Besides, the area under the curve AUC(0-inf) in data set [10] is 27300 ng·h/mL. This compound also registered a bioavailability in [11] of 80.2%. Besides, the log10cfu in [12] is listed as 6.23; in [13], 5.72; in [14], 5.65. Moreover, the solubility in data set [15] was 1.32 µg/mL (≈ 2.37 µM); in data set [16] it was 55.8 µg/mL (≈ 100 µM). Besides, the inhibition result in [18] is “Dose-dependent effect”.
